# Experimental data reported in ChEMBL document CHEMBL3243987 (J Med Chem, 1979).
# Key:
# Dihydrofolate reductase = Dihydrofolate reductase (Lactobacillus casei, UniProt P00381); experiment: Inhibition of Lactobacillus casei ATCC 7469 dihydrofolate reductase; design: species or system Lacticaseibacillus casei
# Lacticaseibacillus casei = experiment: Antimicrobial activity against folate-dependent Lactobacillus casei ATCC 7469 assessed as growth inhibition; assay type: functional, organism-based
# CCRF-CEM = experiment: Antitumor activity against human CCRF-CEM assessed as growth inhibition; assay type: functional; details: read-out: ID50 (the source's name)
# L1210 [1] = experiment: Antitumor activity against mouse L1210 cells allografted in BDF/1 hybrid mouse assessed as increase in life span at 50 to 200 mg/kg, ip first dose treated 24 hrs after tumor implantation and on day 4 and 7; assay type: functional; details: dose mg/kg 50-200; route intraperitoneal
# Procedure, shortened: (§1)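 Male BDF/1 hybrid mice were inoculated ip with 10⁵ L-1210 leukemia cells and then given three doses (mg/kg × 3). The read-out was percent increase in life span (% ILS) compared with untreated control animals, reported at the optimal dose.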
# L1210 [2] = experiment: Antitumor activity against mouse L1210 cells allografted in BDF/1 hybrid mouse assessed as increase in life span at 400 mg/kg, ip first dose treated 24 hrs after tumor implantation and on day 4 and 7; assay type: functional; details: route intraperitoneal; procedure, shortened: as §1
# Thymidylate synthase = biological target: T1, Thymidylate synthase (Lactobacillus casei, UniProt P00469); experiment: Inhibition of Lactobacillus casei ATCC 7469 thymidylate synthase; design: species or system Lacticaseibacillus casei
# T1 sequence (P00469 whole entry): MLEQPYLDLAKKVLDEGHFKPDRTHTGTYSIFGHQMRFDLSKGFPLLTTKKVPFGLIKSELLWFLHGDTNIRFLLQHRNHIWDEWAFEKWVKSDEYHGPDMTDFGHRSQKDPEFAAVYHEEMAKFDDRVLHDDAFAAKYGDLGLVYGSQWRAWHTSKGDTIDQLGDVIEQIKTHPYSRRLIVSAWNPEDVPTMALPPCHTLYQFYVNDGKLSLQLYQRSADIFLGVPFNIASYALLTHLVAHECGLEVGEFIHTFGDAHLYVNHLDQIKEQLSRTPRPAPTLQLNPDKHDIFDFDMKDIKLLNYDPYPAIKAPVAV
# L1210 [3] = experiment: Antitumor activity against mouse L1210 cells allografted in BDF/1 hybrid mouse assessed as increase in life span at 200 mg/kg, ip first dose treated 24 hrs after tumor implantation and on day 4 and 7; assay type: functional; details: route intraperitoneal; procedure, shortened: as §1
# L1210 [4] = experiment: Antitumor activity against mouse L1210 cells allografted in BDF/1 hybrid mouse assessed as increase in life span at 30 mg/kg, ip first dose treated 24 hrs after tumor implantation and on day 4 and 7; assay type: functional; details: route intraperitoneal; procedure, shortened: as §1
# Chain of Dihydrofolate reductase (P00381 whole entry): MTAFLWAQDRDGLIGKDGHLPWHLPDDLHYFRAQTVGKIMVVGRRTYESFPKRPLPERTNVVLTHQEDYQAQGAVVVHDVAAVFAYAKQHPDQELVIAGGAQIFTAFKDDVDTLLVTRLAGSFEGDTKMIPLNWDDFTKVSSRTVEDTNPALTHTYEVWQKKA
Structure (SMILES),IC50 (Dihydrofolate reductase),IC50 (Lacticaseibacillus casei),IC50 (CCRF-CEM),ILS (L1210 [1]),ILS at 400 mg/kg (L1210 [2]),IC50 (Thymidylate synthase),ILS at 200 mg/kg (L1210 [3]),ILS at 30 mg/kg (L1210 [4])
COC(=O)C[C@H](NC(=O)Nc1ccc(N(C)Cc2cnc3nc(N)nc(N)c3n2)cc1)C(=O)OC,0.6 µM,0.006 mg/L,3.9 mg/L,–,–,–,–,–
COC(=O)CCC1NC(=O)N(c2ccc(N(C)Cc3cnc4nc(N)nc(N)c4n3)cc2)C1=O (racemic),4 µM,0.104 mg/L,6.7 mg/L,0%,–,–,–,–
CN(Cc1cnc2nc(N)nc(N)c2n1)c1ccc(NC(=O)NC(CC(=O)O)C(=O)O)cc1 (racemic),0.05 µM,0.15 mg/L,3.2 mg/L,–,22%,190 µM,–,–
CN(Cc1cnc2nc(N)nc(N)c2n1)c1ccc(NC(=O)NC(CCC(=O)O)C(=O)O)cc1 (racemic),0.08 µM,0.008 mg/L,0.4 mg/L,–,–,250 µM,55%,–
COC(=O)CC[C@H](NC(=O)Nc1ccc(N(C)Cc2cnc3nc(N)nc(N)c3n2)cc1)C(=O)OC,0.3 µM,0.006 mg/L,3.5 mg/L,–,–,–,–,–
CN(Cc1cnc2nc(N)nc(N)c2n1)c1ccc(C(=O)N[C@@H](CCC(=O)O)C(=O)O)cc1 [METHOTREXATE],–,–,0.02 mg/L,–,–,–,–,88%
